≈ marks a conversion by molar mass, not a printed value.
Legend:
[1] = Urinary excretion for the compound was evaluated as percent dose excreted at 25 mg/kg os dosage; type: ADME, organism-based; parameters: dose 25 mg/kg; conditions: urine, po
Outline: (§1)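 Fasted male Wistar rats (180–230 g) dosed orally, suspended in carboxymethyl cellulose. Plasma and urine assayed by HPLC: sample plus internal standard and citrate buffer (0.1 M, pH 6.2), extracted into CHCl₃, dried, redissolved in MeOH. Separation on C-18 with 0.1% AcOH/MeOH gradient, UV detection at 245 nm.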

in vivo [2] = conditions: po, 25 mg/kg
Morganella morganii = experiment: In vitro antibacterial activity against clinical isolates of Proteus morganii 27 (gram negative) by agar dilution assay.; type: functional
Outline: (§2)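 Agar dilution on Isosensitest agar; compound incorporated by twofold serial dilution. Overnight broth cultures delivered by multipoint inoculator at 10⁵ CFU per point. Plates read after 18 h at 37 °C. MIC taken as the lowest concentration giving complete growth inhibition.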

[3] = Peak plasma concentration at a dose of 20 mg/kg, oral route in dog(beagle) suspended in carboxymethyl cellulose (CMC); type: ADME, organism-based, Canis lupus familiaris; parameters: dose 20 mg/kg, route oral; conditions: read-out: Activity
Outline: (§3)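 Four male beagle dogs or two Macaca fascicularis monkeys dosed orally, suspended in carboxymethyl cellulose. Venous blood collected into heparinized tubes and plasma separated by low-speed centrifugation. Urine gathered in metabolic cages. Unchanged drug measured by C-18 HPLC (extraction, UV 245 nm).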

[4] = Time taken for peak plasma concentration at a dose of 400 mg/kg, oral route in human; type: ADME, organism-based; parameters: dose 400 mg/kg, route oral
Outline: (§4)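 Four healthy volunteers of both sexes took oral capsules (100 mg units) at three dose levels. Venous blood drawn into heparinized tubes and plasma obtained by low-speed centrifugation. Urine collected. Unchanged drug in plasma and urine determined by C-18 HPLC after CHCl₃ extraction, with UV detection at 245 nm.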

[5] = Plasma levels determined 1 hr after peroral dose of 50 mg/kg; conditions: po
[6] = Tissue levels determined 1 hr after peroral dose of 50 mg/kg in kidney; conditions: po
[7] = Urinary excretion for the compound was evaluated as percent dose excreted at 25 mg/kg intraperitoneal dosage; type: ADME, organism-based; parameters: dose 25 mg/kg, route intraperitoneal; conditions: urine, ip
Outline: (§5)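 Fasted male Wistar rats (180–230 g) given the drug ip in carboxymethyl cellulose. Plasma and urine extracted with CHCl₃ from citrate buffer pH 6.2 with internal standard. Analysis by reverse-phase C-18 HPLC, 0.1% AcOH/MeOH gradient, 245 nm UV. Urinary clearance and total clearance derived as pharmacokinetic parameters.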

[8] = Peak plasma concentration at a dose of 50 mg/kg, os route in rat suspended in carboxymethyl cellulose (CMC); type: ADME, organism-based; parameters: dose 50 mg/kg; conditions: po, read-out: Activity
Outline: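 Fasted male Wistar rats (180–230 g), drug suspended in carboxymethyl cellulose, given orally or ip. Plasma (heparinized) and urine from metabolic cages were sampled at various times. The unchanged drug was measured by HPLC after CHCl3 extraction at pH 6.2 with an internal standard, on a C-18 column with an AcOH/MeOH gradient and UV detection at 245 nm. Interassay and intraassay variability was about 10%.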

Enterobacter cloacae = experiment: In vitro antibacterial activity against clinical isolates of Enterobacter cloacae 041 (gram negative) by agar dilution assay.; type: functional; outline: as §2
[9] = Urinary clearance was determined in rat at 25 mg/kg intraperitoneal dosage; type: ADME, organism-based; parameters: dose 25 mg/kg, route intraperitoneal; conditions: urine, ip, read-out: CL_renal (converted); outline: as §5
[10] = Urinary clearance was determined in rat at 25 mg/kg os dosage; type: ADME, organism-based; parameters: dose 25 mg/kg; conditions: urine, po, read-out: CL_renal (converted); outline: as §1
[11] = Peak plasma concentration at a dose of 100 mg/kg, os route in rat suspended in carboxymethyl cellulose (CMC); type: ADME, organism-based; parameters: dose 100 mg/kg; conditions: po, read-out: Activity; outline: as §1
[12] = Half life period was determined for the compound at 20 mg/kg concentration, oral route in dog(beagle); type: ADME, organism-based, Canis lupus familiaris; parameters: dose 20 mg/kg, route oral; conditions: in vivo; outline: as §3
Rattus norvegicus [13] = experiment: Volume of distribution at a dose of 10 mg/kg, intraperitoneal route in rat suspended in carboxymethyl cellulose (CMC); type: ADME, organism-based; parameters: dose 10 mg/kg, route intraperitoneal; conditions: in vivo, ip; outline: as §5
Pseudomonas aeruginosa = experiment: In vitro antibacterial activity against clinical isolates of Pseudomonas aeruginosa 2437 (gram negative) by agar dilution assay.; type: functional; outline: as §2
[14] = Time taken for peak plasma concentration at a dose of 50 mg/kg, os route in rat suspended in carboxymethyl cellulose (CMC); type: ADME, organism-based; parameters: dose 50 mg/kg; conditions: po; outline: as §1
[15] = Lethal dose after single iv administration to mouse was determined; type: toxicity, organism-based; conditions: in vivo
[16] = Ratio of tissue (liver) levels to plasma levels after 1 hr of treatment; type: ADME
Outline: (§6)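 Male Wistar rats received 50 mg/kg po and were killed at 1 and 15 h. Tissue homogenates and plasma extracted with CHCl₃ after adding internal standard and pH 6.2 citrate buffer. Drug quantified by C-18 HPLC with UV at 245 nm. Tissue level divided by plasma level.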

in vivo [17] = conditions: plasma, po, 50 mg/kg
[18] = Lethal dose after single iv administration to rat was determined; type: toxicity, organism-based; conditions: in vivo
Outline: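 Male Wistar rats (130-150 g) were given single intravenous doses at no fewer than three levels. Deaths were counted over 14 days, and LD50 was calculated by the Litchfield and Wilcoxon method.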

[19] = Urinary excretion for the compound was evaluated as percent dose excreted at 100 mg/kg oral dosage in human; type: ADME, organism-based; parameters: dose 100 mg/kg, route oral; conditions: urine; outline: as §4
[20] = Ratio of tissue (kidney) levels to plasma levels after 1 hr of treatment; type: ADME; outline: as §6
[21] = Urinary excretion for the compound was evaluated as percent dose excreted at 10 mg/kg intraperitoneal dosage; type: ADME, organism-based; parameters: dose 10 mg/kg, route intraperitoneal; conditions: urine, ip; outline: as §5
[22] = Time taken for peak plasma concentration at a dose of 20 mg/kg, oral route in monkey (Macaca fascicularis) suspended in carboxymethyl cellulose (CMC); type: ADME, organism-based; parameters: dose 20 mg/kg, route oral; conditions: cynomolgus monkey; outline: as §3
[23] = Half life period was determined for the compound at 200 mg/kg concentration, oral route in human; type: ADME, organism-based; parameters: dose 200 mg/kg, route oral; conditions: in vivo; outline: as §4
in vivo [24] = conditions: liver, po, 50 mg/kg
[25] = Urinary clearance was determined in rat at 10 mg/kg intraperitoneal dosage; type: ADME, organism-based; parameters: dose 10 mg/kg, route intraperitoneal; conditions: urine, ip, read-out: CL_renal (converted); outline: as §5
[26] = Peak plasma concentration at a dose of 20 mg/kg, oral route in monkey (Macaca fascicularis) suspended in carboxymethyl cellulose (CMC);Range is between (5.5-6); type: ADME, organism-based; parameters: dose 20 mg/kg, route oral; conditions: cynomolgus monkey, read-out: Activity; outline: as §3
[27] = Ratio of tissue (liver) levels to plasma levels after 15 hr of treatment; type: ADME; outline: as §6
Homo sapiens = experiment: Urinary clearance was determined at 100 mg/kg oral dosage in human; type: ADME, organism-based, Urine; parameters: dose 100 mg/kg, route oral; conditions: in vivo; outline: as §4
[28] = Half life period was determined for the compound at 400 mg/kg concentration, oral route in human; type: ADME, organism-based; parameters: dose 400 mg/kg, route oral; conditions: in vivo; outline: as §4
[29] = Ratio of tissue (kidney) levels to plasma levels after 15 hr of treatment; type: ADME; outline: as §6
[30] = Half life period was determined for the compound at 100 mg/kg concentration, oral route in human; type: ADME, organism-based; parameters: dose 100 mg/kg, route oral; conditions: in vivo; outline: as §4
[31] = Peak plasma concentration at a dose of 25 mg/kg, os route in rat suspended in carboxymethyl cellulose (CMC); type: ADME, organism-based; parameters: dose 25 mg/kg; conditions: po, read-out: Activity; outline: as §1
in vivo [32] = conditions: kidney, po, 50 mg/kg
Rattus norvegicus [33] = experiment: Volume of distribution at a dose of 25 mg/kg, intraperitoneal route in rat suspended in carboxymethyl cellulose (CMC); type: ADME, organism-based; parameters: dose 25 mg/kg, route intraperitoneal; conditions: in vivo, ip; outline: as §5
[34] = Ratio of tissue (heart) levels to plasma levels after 1 hr of treatment; type: ADME; outline: as §6
[35] = Time taken for peak plasma concentration at a dose of 25 mg/kg, os route in rat suspended in carboxymethyl cellulose (CMC); type: ADME, organism-based; parameters: dose 25 mg/kg; conditions: po; outline: as §1

## CN1CCN(c2c(F)cc3c(=O)c(C(=O)O)cn4c3c2SCC4)CC1 [RUFLOXACIN]
[1]
  dose excreted: 24.5%
In vivo [2]
  half-life: 8.7 h
Morganella morganii
  MIC: 1.56 µg/mL (≈ 4.29 µM)
[3]
  Cmax: 5700 ng/mL
[4]
  Tmax: 2 h
[5]
  concentration at 1 h: 10000 ng/mL
[6]
  concentration at 1 h: 61000 ng/mL
[7]
  dose excreted: 22.2%
[8]
  Cmax: 8000 ng/mL
Enterobacter cloacae
  MIC: < 0.39 µg/mL
[9]
  CL renal: 0.79 mL/min/kg
[10]
  CL renal: 1.21 mL/min/kg
[11]
  Cmax: 21000 ng/mL
[12]
  half-life: 12 h
Rattus norvegicus [13]
  Vd: 3 L/kg
Pseudomonas aeruginosa
  MIC: 12.5 µg/mL (≈ 34.4 µM)
[14]
  Tmax: 1 h
[15]
  LD50: 224 mg/kg
[16]
  Kp at 1 h: 8
In vivo [17]
  concentration at 15 h: 3000 ng/mL
[18]
  LD50: 285 mg/kg
[19]
  dose excreted: 45%
[20]
  Kp at 1 h: 6
[21]
  dose excreted: 26%
[22]
  Tmax: 2 h
[23]
  half-life: 35 h
In vivo [24]
  concentration at 15 h: 11000 ng/mL
[25]
  CL renal: 0.75 mL/min/kg
[26]
  Cmax: 5500 ng/mL
[27]
  Kp at 15 h: 3.7
Homo sapiens
  CL_renal: 0.0933 mL/min/kg
[28]
  half-life: 32 h
[29]
  Kp at 15 h: 2.7
[30]
  half-life: 30 h
[31]
  Cmax: 6000 ng/mL
In vivo [32]
  concentration at 15 h: 8000 ng/mL
Rattus norvegicus [33]
  Vd: 3 L/kg
[34]
  Kp at 1 h: 3
[35]
  Tmax: 1 h
